ChEMBL document CHEMBL3098013, “Novel pyrazole integrated 1,3,4-oxadiazoles: synthesis, characterization and antimicrobial evaluation” (2014)
In brackets after ≈: the same amount, converted by molar mass.

Legend:
Type in all cases: functional
[1] = tested on: Aspergillus flavus; experiment: Antimicrobial activity against Aspergillus flavus MTCC 873 at 100 ug/ml after 48 hrs by disc diffusion method; conditions: for zone of inhibition at 100 µg/mL: MTCC 873, 48 h, read-out: DIZ
In short: (§1)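 Agar diffusion read-out is the diameter of the inhibition zone in mm. Each test was run in six replicates and reported as mean ± standard deviation, taken from at least three determinations.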

[2] = tested on: Fusarium oxysporum; experiment: Antimicrobial activity against Fusarium oxysporum MTCC 284 after 48 hrs by microdilution method
In short: (§2)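 The minimal inhibitory concentration was determined by dilution, alongside minimal bactericidal concentration for bacterial strains and minimal fungicidal concentration for fungal strains. Tests were run in six replicates, and the value is the mean of at least three determinations.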

[3] = tested on: Staphylococcus aureus; experiment: Antimicrobial activity against Staphylococcus aureus MTCC 96 after 24 hrs by microdilution method; conditions: MTCC 96, 24 h; in short: as §2
[4] = tested on: Escherichia coli; experiment: Antimicrobial activity against Escherichia coli MTCC 724 at 100 ug/ml after 24 hrs by disc diffusion method; conditions: MTCC 724, 24 h, read-out: DIZ; in short: as §1
[5] = tested on: Klebsiella pneumoniae; experiment: Antimicrobial activity against Klebsiella pneumoniae MTCC 3384 after 24 hrs by microdilution method; conditions: MTCC 3384, 24 h; in short: as §2
[6] = tested on: Fusarium verticillioides; experiment: Antimicrobial activity against Fusarium moniliforme MTCC 156 at 50 ug/ml after 48 hrs by disc diffusion method; conditions: for zone of inhibition at 50 µg/mL: MTCC 156, 48 h, read-out: DIZ; in short: as §1
[7] = tested on: Aspergillus flavus; experiment: Antimicrobial activity against Aspergillus flavus MTCC 873 after 48 hrs by microdilution method; in short: as §2
[8] = tested on: Escherichia coli; experiment: Antimicrobial activity against Escherichia coli MTCC 724 after 24 hrs by microdilution method; conditions: MTCC 724, 24 h; in short: as §2
[9] = tested on: Staphylococcus aureus; experiment: Antimicrobial activity against Staphylococcus aureus MTCC 96 at 50 ug/ml after 24 hrs by disc diffusion method; conditions: MTCC 96, 24 h, read-out: DIZ; in short: as §1
[10] = tested on: Aspergillus flavus; experiment: Antimicrobial activity against Aspergillus flavus MTCC 873 at 50 ug/ml after 48 hrs by disc diffusion method; conditions: for zone of inhibition at 50 µg/mL: MTCC 873, 48 h, read-out: DIZ; in short: as §1
[11] = tested on: Klebsiella pneumoniae; experiment: Antimicrobial activity against Klebsiella pneumoniae MTCC 3384 at 50 ug/ml after 24 hrs by disc diffusion method; conditions: MTCC 3384, 24 h, read-out: DIZ; in short: as §1
[12] = tested on: Staphylococcus aureus; experiment: Antimicrobial activity against Staphylococcus aureus MTCC 96 at 100 ug/ml after 24 hrs by disc diffusion method; conditions: MTCC 96, 24 h, read-out: DIZ; in short: as §1
[13] = tested on: Fusarium verticillioides; experiment: Antimicrobial activity against Fusarium moniliforme MTCC 156 after 48 hrs by microdilution method; in short: as §2
[14] = tested on: Bacillus cereus; experiment: Antimicrobial activity against Bacillus cereus MTCC 8372 at 50 ug/ml after 24 hrs by disc diffusion method; conditions: MTCC 8372, 24 h, read-out: DIZ; in short: as §1
[15] = tested on: Aspergillus niger; experiment: Antimicrobial activity against Aspergillus niger MTCC 281 at 100 ug/ml after 48 hrs by disc diffusion method; conditions: for zone of inhibition at 100 µg/mL: MTCC 281, 48 h, read-out: DIZ; in short: as §1
[16] = tested on: Bacillus cereus; experiment: Antimicrobial activity against Bacillus cereus MTCC 8372 at 100 ug/ml after 24 hrs by disc diffusion method; conditions: MTCC 8372, 24 h, read-out: DIZ; in short: as §1
[17] = tested on: Fusarium oxysporum; experiment: Antimicrobial activity against Fusarium oxysporum MTCC 284 at 50 ug/ml after 48 hrs by disc diffusion method; conditions: for zone of inhibition at 50 µg/mL: MTCC 284, 48 h, read-out: DIZ; in short: as §1
[18] = tested on: Aspergillus niger; experiment: Antimicrobial activity against Aspergillus niger MTCC 281 after 48 hrs by microdilution method; in short: as §2
[19] = tested on: Bacillus cereus; experiment: Antimicrobial activity against Bacillus cereus MTCC 8372 after 24 hrs by microdilution method; conditions: MTCC 8372, 24 h; in short: as §2
[20] = tested on: Escherichia coli; experiment: Antimicrobial activity against Escherichia coli MTCC 724 at 50 ug/ml after 24 hrs by disc diffusion method; conditions: MTCC 724, 24 h, read-out: DIZ; in short: as §1
[21] = tested on: Klebsiella pneumoniae; experiment: Antimicrobial activity against Klebsiella pneumoniae MTCC 3384 at 100 ug/ml after 24 hrs by disc diffusion method; conditions: MTCC 3384, 24 h, read-out: DIZ; in short: as §1
[22] = tested on: Fusarium verticillioides; experiment: Antimicrobial activity against Fusarium moniliforme MTCC 156 at 100 ug/ml after 48 hrs by disc diffusion method; conditions: for zone of inhibition at 100 µg/mL: MTCC 156, 48 h, read-out: DIZ; in short: as §1
[23] = tested on: Fusarium oxysporum; experiment: Antimicrobial activity against Fusarium oxysporum MTCC 284 at 100 ug/ml after 48 hrs by disc diffusion method; conditions: for zone of inhibition at 100 µg/mL: MTCC 284, 48 h, read-out: DIZ; in short: as §1
[24] = tested on: Aspergillus niger; experiment: Antimicrobial activity against Aspergillus niger MTCC 281 at 50 ug/ml after 48 hrs by disc diffusion method; conditions: for zone of inhibition at 50 µg/mL: MTCC 281, 48 h, read-out: DIZ; in short: as §1

Cc1c(-c2nnc(-c3ccc([N+](=O)[O-])cc3)o2)c(-c2ccccc2)nn1-c1ccccc1
zone of inhibition at 100 µg/mL [1]: 12 mm | MFC ([2]; MTCC 284, 48 h): 275 µg/mL (≈ 649 µM) | MIC ([2]; MTCC 284, 48 h): 40 µg/mL (≈ 94.5 µM) | MBC [3]: 190 µg/mL (≈ 449 µM) | MIC [3]: 25 µg/mL (≈ 59 µM) | zone of inhibition at 100 µg/mL [4]: 20 mm | MBC [5]: 185 µg/mL (≈ 437 µM) | MIC [5]: 25 µg/mL (≈ 59 µM) | zone of inhibition at 50 µg/mL [6]: 6 mm | MFC ([7]; MTCC 873, 48 h): 290 µg/mL (≈ 685 µM) | MIC ([7]; MTCC 873, 48 h): 55 µg/mL (≈ 130 µM) | MBC [8]: 180 µg/mL (≈ 425 µM) | MIC [8]: 25 µg/mL (≈ 59 µM) | zone of inhibition at 50 µg/mL [9]: 5 mm | zone of inhibition at 50 µg/mL [10]: 3 mm | zone of inhibition at 50 µg/mL [11]: 7 mm | zone of inhibition at 100 µg/mL [12]: 10 mm | MFC ([13]; MTCC 156, 48 h): 290 µg/mL (≈ 685 µM) | MIC ([13]; MTCC 156, 48 h): 50 µg/mL (≈ 118 µM) | zone of inhibition at 50 µg/mL [14]: 6 mm | zone of inhibition at 100 µg/mL [15]: 11 mm | zone of inhibition at 100 µg/mL [16]: 14 mm | zone of inhibition at 50 µg/mL [17]: 6 mm | MFC ([18]; MTCC 281, 48 h): 280 µg/mL (≈ 661 µM) | MIC ([18]; MTCC 281, 48 h): 45 µg/mL (≈ 106 µM) | MBC [19]: 200 µg/mL (≈ 472 µM) | MIC [19]: 25 µg/mL (≈ 59 µM) | zone of inhibition at 50 µg/mL [20]: 11 mm | zone of inhibition at 100 µg/mL [21]: 10 mm | zone of inhibition at 100 µg/mL [22]: 8 mm | zone of inhibition at 100 µg/mL [23]: 8 mm | zone of inhibition at 50 µg/mL [24]: 2 mm

COc1ccc(-c2nnc(-c3c(-c4ccccc4)nn(-c4ccccc4)c3C)o2)cc1
zone of inhibition at 100 µg/mL [1]: 14 mm | MFC ([2]; MTCC 284, 48 h): 280 µg/mL (≈ 685 µM) | MIC ([2]; MTCC 284, 48 h): 50 µg/mL (≈ 122 µM) | MBC [3]: 225 µg/mL (≈ 551 µM) | MIC [3]: 35 µg/mL (≈ 85.7 µM) | zone of inhibition at 100 µg/mL [4]: 12 mm | MBC [5]: 240 µg/mL (≈ 588 µM) | MIC [5]: 45 µg/mL (≈ 110 µM) | zone of inhibition at 50 µg/mL [6]: 9 mm | MFC ([7]; MTCC 873, 48 h): 270 µg/mL (≈ 661 µM) | MIC ([7]; MTCC 873, 48 h): 45 µg/mL (≈ 110 µM) | MBC [8]: 235 µg/mL (≈ 575 µM) | MIC [8]: 45 µg/mL (≈ 110 µM) | zone of inhibition at 50 µg/mL [9]: 6 mm | zone of inhibition at 50 µg/mL [10]: 8 mm | zone of inhibition at 50 µg/mL [11]: 9 mm | zone of inhibition at 100 µg/mL [12]: 12 mm | MFC ([13]; MTCC 156, 48 h): 290 µg/mL (≈ 710 µM) | MIC ([13]; MTCC 156, 48 h): 50 µg/mL (≈ 122 µM) | zone of inhibition at 50 µg/mL [14]: 5 mm | zone of inhibition at 100 µg/mL [15]: 12 mm | zone of inhibition at 100 µg/mL [16]: 12 mm | zone of inhibition at 50 µg/mL [17]: 8 mm | MFC ([18]; MTCC 281, 48 h): 275 µg/mL (≈ 673 µM) | MIC ([18]; MTCC 281, 48 h): 45 µg/mL (≈ 110 µM) | MBC [19]: 220 µg/mL (≈ 539 µM) | MIC [19]: 35 µg/mL (≈ 85.7 µM) | zone of inhibition at 50 µg/mL [20]: 8 mm | zone of inhibition at 100 µg/mL [21]: 11 mm | zone of inhibition at 100 µg/mL [22]: 11 mm | zone of inhibition at 100 µg/mL [23]: 12 mm | zone of inhibition at 50 µg/mL [24]: 6 mm

NYSTATIN
inhibition zone (IZ) [1]: 20 mm | MFC [2]: 100 µg/mL | MIC [2]: 15 µg/mL | inhibition zone (IZ) [6]: 12 mm | MFC [7]: 100 µg/mL | MIC [7]: 8 µg/mL | inhibition zone (IZ) [10]: 16 mm | MFC [13]: 100 µg/mL | MIC [13]: 12 µg/mL | inhibition zone (IZ) [15]: 25 mm | inhibition zone (IZ) [17]: 16 mm | MFC [18]: 100 µg/mL | MIC [18]: 10 µg/mL | inhibition zone (IZ) [22]: 28 mm | inhibition zone (IZ) [23]: 30 mm | inhibition zone (IZ) [24]: 10 mm

CN(C)[C@@H]1C(O)=C(C(N)=O)C(=O)[C@@]2(O)C(O)=C3C(=O)c4c(O)cccc4[C@@](C)(O)[C@H]3C[C@@H]12 [TETRACYCLINE]
MBC [3]: 120 µg/mL (≈ 270 µM) | MIC [3]: 10 µg/mL (≈ 22.5 µM) | zone of inhibition at 100 µg/mL [4]: 30 mm | MBC [5]: 120 µg/mL (≈ 270 µM) | MIC [5]: 8 µg/mL (≈ 18 µM) | MBC [8]: 120 µg/mL (≈ 270 µM) | MIC [8]: 12 µg/mL (≈ 27 µM) | zone of inhibition at 50 µg/mL [9]: 9 mm | zone of inhibition at 50 µg/mL [11]: 12 mm | zone of inhibition at 100 µg/mL [12]: 20 mm | zone of inhibition at 50 µg/mL [14]: 10 mm | zone of inhibition at 100 µg/mL [16]: 21 mm | MBC [19]: 120 µg/mL (≈ 270 µM) | MIC [19]: 4 µg/mL (≈ 9 µM) | zone of inhibition at 50 µg/mL [20]: 18 mm | zone of inhibition at 100 µg/mL [21]: 20 mm
